Assay results taken from ChEMBL document CHEMBL1157858, “Synthesis and antituberculosis activity of some N-pyridyl-N'-thiazolylhydrazine derivatives” (Eur J Med Chem, 2010).
Converted amounts (≈) assume the structure as drawn.

Legend:
[1] = tested on: Mycobacterium tuberculosis; assay: Antitubercular activity against Mycobacterium tuberculosis H37Rv by Alamar blue assay; type: functional, organism-based
Procedure, shortened: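 M. tuberculosis H37Rv (ATCC 27294) grown in BACTEC 12B medium and tested by Microplate Alamar Blue Assay. Ten 2-fold dilutions, typically from 100 to 0.19. IC90 is the concentration giving a 90% drop in fluorescence relative to controls.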

[2] = Selectivity index, ratio of CC50 for african green monkey Vero cells to IC90 for Mycobacterium tuberculosis H37Rv; type: toxicity, cell-based; conditions: read-out: Selectivity Index
Procedure, shortened: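 Vero cells run in parallel with the TB dose-response assay. Viability is read after 72 h exposure by CellTiter-Glo luminescence, which quantifies cellular ATP. CC50 is fitted from the dose-response curve. IC90 for H37Rv comes from the MABA fluorescence readout, as a 90% reduction relative to controls.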

[3] = Cytotoxicity against african green monkey Vero cells after 72 hrs by cell titer-glo assay; type: cell-based; conditions: chlorocebus sabaeus
Procedure, shortened: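 Vero cells, run alongside the TB dose-response assay; compound exposure 72 h, then viability read by ATP-based luminescence (CellTiter-Glo). CC50 taken from the dose–response curve by curve fitting.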

SMILES | IC50 [1] [µg/mL] | IC90 [1] [µg/mL] | selectivity ratio [2] | CC50 at 72 h [3] [µg/mL]
C/C(=N\Nc1nc(-c2cccs2)cs1)c1ccncc1 | > 100 | > 100 | – | –
C/C(=N\Nc1nc(-c2cccs2)cs1)c1ccccn1 | 48.4 (≈ 161 µM) | 55.2 (≈ 184 µM) | – | –
COc1ccc(O)c(-c2csc(N/N=C(\C)c3ccccn3)n2)c1 | 6.22 (≈ 18.3 µM) | 6.78 (≈ 19.9 µM) | > 5.89 | > 40
C/C(=N\Nc1nc(-c2cccs2)cs1)c1cccnc1 | 92.2 (≈ 307 µM) | > 100 | – | –
COc1ccc(O)c(-c2csc(N/N=C(\C)c3ccncc3)n2)c1 | > 100 | > 100 | – | –
COc1ccc(O)c(-c2csc(N/N=C(\C)c3cccnc3)n2)c1 | > 100 | > 100 | – | –
